Hits are enriched below; roughly 1.8% of the tested compounds scored in any of these assays.
M5 ag: human M5 muscarinic receptor agonists, primary screen, CHO-K1 cells, Fluo-8 calcium fluorescence. Muscarinic acetylcholine receptor M5 (Homo sapiens), P08912. CHO-K1 hM5 cells; 0% DMSO wells, 100% maximal acetylcholine response. activation, % at 3 µM. hit rate 0.19% among 360,000;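 active = activation above the run's mean over test compounds plus 3 SD, cut at about 23% in these data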;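 also: signal is peak over basal fluorescence ratio across the kinetic read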
M4 antag: human M4 muscarinic receptor antagonists, primary screen, CHO cells, Fluo-8 calcium fluorescence; hit rate 0.73% among 360,000; Muscarinic acetylcholine receptor M4 (Homo sapiens), P08173; inhibition, % at 3 µM; AID 624125, 2012; CHO-hM4 cells, ACh EC80;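 active = inhibition above its plate's cutoff, the mean inhibition of sample wells plus 3 SD, cut at about 27% in these data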
Target sequence (P08173 whole entry, looked up): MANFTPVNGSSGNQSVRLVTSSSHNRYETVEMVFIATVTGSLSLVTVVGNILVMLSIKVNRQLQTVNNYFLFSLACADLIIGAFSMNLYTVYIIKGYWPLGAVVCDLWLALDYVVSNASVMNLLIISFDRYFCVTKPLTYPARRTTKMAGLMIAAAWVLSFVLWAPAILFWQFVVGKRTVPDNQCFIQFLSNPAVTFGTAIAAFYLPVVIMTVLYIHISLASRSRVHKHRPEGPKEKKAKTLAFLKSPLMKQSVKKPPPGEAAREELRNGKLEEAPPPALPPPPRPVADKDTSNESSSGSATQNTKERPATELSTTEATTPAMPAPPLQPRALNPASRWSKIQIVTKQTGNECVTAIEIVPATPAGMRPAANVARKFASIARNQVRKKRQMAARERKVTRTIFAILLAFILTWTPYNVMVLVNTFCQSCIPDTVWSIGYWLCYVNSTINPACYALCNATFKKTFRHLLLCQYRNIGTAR
M5 antag: human M5 muscarinic receptor antagonists, primary screen, CHO cells, Fluo-8 calcium fluorescence. inhibition, % at 3 µM. CHO-hM5 cells, ACh EC80. hit rate 0.59% among 360,000. Muscarinic acetylcholine receptor M5 (Homo sapiens), P08912. AID 624040, 2012;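 active = inhibition above a per-plate cutoff, the mean of that plate's test compounds plus 3 SD, cut at about 27% in these data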
CHRM4 agonist: human M4 muscarinic receptor agonists, primary screen, CHO-K1 cells, Fluo-8 calcium fluorescence; CHO-K1 hM4/Gqi5; vehicle 0%, full acetylcholine response 100%; Muscarinic acetylcholine receptor M4 (Homo sapiens), P08173; AID 624127, 2012; activation, % at 3 µM; hit rate 0.14% among 360,000;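 active = activation above the run mean over all test wells plus 3 SD, cut at about 32% in these data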;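 also: peak over basal fluorescence ratio per well then scaled between controls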
M5 PAM: human M5 muscarinic receptor positive allosteric modulators, primary screen, CHO-K1 cells, Fluo-8 calcium fluorescence | Muscarinic acetylcholine receptor M5 (Homo sapiens), P08912 | CHO-K1 hM5, ACh EC20 PAM; 0% = ACh EC20, 100% = ACh EC100 | activation, % at 3 µM | hit rate 0.3% among 360,000;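 active = activation above the run cutoff, the mean activation of all test compounds plus 3 SD, cut at about 18% in these data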
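Probe or stimulus: acetylcholine, EC20 level; Assay system: human M5 receptor in CHO-K1 cells; Schedule: compound preincubation 140 s before EC20 acetylcholine addition; Technique: intracellular calcium via Fluo-8 fluorescence; Dosing: single-point, 3 µM nominal; Read-out basis: percent activation from peak-over-basal fluorescence ratio, scaled EC20-to-EC100 acetylcholine; Repeats: one well per compound, no replicates.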
CHRM4 PAM: human M4 muscarinic receptor positive allosteric modulators, primary screen, CHO-K1 cells, Fluo-8 calcium fluorescence; Muscarinic acetylcholine receptor M4 (Homo sapiens), P08173; CHO-K1 hM4/Gqi5, ACh EC20; 0% = ACh EC20, 100% = maximal ACh; activation, % at 3 µM; hit rate 0.4% among 360,000;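 active = activation above its plate's cutoff, the mean activation of sample wells plus 3 SD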
Large screens that a line does not name were inactive.

CCn1c(C)c(C)c2cc(C(=O)NCCc3ccco3)ccc21	CHRM4 PAM 18
N#CC(C#N)=C1C=C2C=C(N3CCCCCC3)CCC2CC1 (centres undefined)	M5 ag active, M4 antag 96, M5 antag 103, CHRM4 agonist 746
COc1ccccc1CN1C[C@@H]2C[C@@H](c3ccc(C)c(C)c3)N3CCC[C@@]23C1=O	none
Cc1[nH]c2ccccc2c1C1=CC(=O)C=CC1=O	M4 antag 45
COc1cc(/C=N/NC(=O)CNC(=O)c2ccco2)ccc1O	M5 antag 27
CCCCNc1c(-c2ccc(OC)c(SC3CCCCC3)c2)nc2ccc(C)cn12	M4 antag 78, M5 antag 40
CC(C)(C)CN1CCC(Oc2cccc(C(=O)NCCCOc3cccnc3)c2)CC1	M4 antag 68, M5 antag 38
CC1CCN(c2c(NCC3CCC(C(=O)N4CCCCC4)CC3)c(=O)c2=O)CC1 (centres undefined)	none
COc1ccc(C2C3=C(Nc4ncnn42)c2ccccc2CCC3)cc1 (centres undefined)	none
CCOC(=O)C1CCN(S(=O)(=O)c2ccc(Cl)s2)CC1	none
Cc1oc(-c2ccccc2Cl)nc1CS(=O)CC(=O)NCc1ccc2c(c1)OCO2 (centres undefined)	M5 PAM 23
O=S1(=O)Nc2c(ccc3cccnc23)-c2ccccc21	M4 antag 30, M5 antag 31
COc1cc2c(cc1OC)-c1cc(Nc3cccc(C)c3)nc(=O)n1CC2	none
Cc1ccc(CS(=O)(=O)c2ncc(Cl)c(C(=O)Nc3ccc(OC(F)F)cc3)n2)cc1	M4 antag 55.8
CC(c1ccccc1)C1OCC(C[N+]2(C)CCCCC2)O1 (centres undefined)	M4 antag 45, M5 antag 30
CCc1ccc(Cn2ncc3c(C(=O)O)cc(C)nc32)cc1	M4 antag 33.5
O=C(C1=C(O)C(=O)N(CCN2CCOCC2)C1c1cccc(O)c1)c1cc2ccccc2o1 (centres undefined)	CHRM4 PAM 19
COc1ccc(S(=O)(=O)Nc2ccc(S(=O)(=O)NCC3CCCO3)cc2)cc1 (centres undefined)	none
O=C(O)c1cccc(N2C(=O)CSC2c2ccccc2)c1 (centres undefined)	none
CC(C)NC(=O)Cc1ccc(Br)cc1	none
CC(C)(C)C(=O)Nc1nc2c(c(=O)[nH]1)CCCC2	CHRM4 PAM 21
Cc1nc2c(C#N)c[nH]n2c(=O)c1CCO	none
CCC1CCCCN1S(=O)(=O)c1ccc([N+](=O)[O-])cc1 (centres undefined)	M4 antag 28.3
CCOC(=O)C1=C(C)N(c2ccccc2)C(=O)NC1c1cccc([N+](=O)[O-])c1 (centres undefined)	M4 antag 75, M5 antag 39
Cc1nn(C(C)C(=O)NCCc2ccco2)c(=O)c2nn(-c3ccccc3)c(C)c12 (centres undefined)	M5 PAM 23, CHRM4 PAM 51
CC(C)CN(C(=O)CSc1nc2ccccc2c(=O)[nH]1)c1c(N)n(CC(C)C)c(=O)[nH]c1=O	CHRM4 PAM 24
Cc1nc(NC(=O)Nc2ccc(Cl)cc2)sc1C	M4 antag 28
CCCCN(C(=O)CCC(=O)Nc1cc(C)on1)C(C(=O)NC1CCCC1)c1ccc(F)cc1 (centres undefined)	M5 PAM 20
Cc1c(Br)cc(C(=O)NCc2ccco2)c(C)c1C	none
Cc1sc2nc(CN3CCOCC3)nc(N3CCOCC3)c2c1C	none
COc1cccc(CN(C)C(=O)c2cccc(S(=O)(=O)NCc3ccccc3)c2)c1OC	none
Cc1ccc(N2CC(C(=O)Nc3ccc(N4CCOCC4)cc3)CC2=O)cc1C (centres undefined)	none
O=C(Nc1ccccc1C(=O)Nc1nnc(C(F)(F)F)s1)c1ccccc1Cl	none
CN(CC(=O)Nc1ccccc1Cl)C(=O)CN1C(=O)C2CC=CCC2C1=O (centres undefined)	none
CCOc1cc(NCc2ccccc2)c2ncn(C(C)C)c2c1	none
O=C(Nc1ccc2nc(-c3cccs3)[nH]c2c1)c1cccs1	none
COc1ccc(CCNC(=O)c2sc(=S)n(C)c2N)cc1	none
Cc1cccc(CSC(Nc2ccc(F)cc2)=C(C#N)C#N)c1	M5 antag 30
NC(=O)COC(=O)c1ccc(S(=O)(=O)NCc2ccco2)cc1	CHRM4 PAM 20
CC(C)(C)N(Cc1ccccc1)C(=O)c1ccc(Br)o1	none
Cc1ccc2c(c1)/C(=N/OS(=O)(=O)c1ccccc1)CCS2	none
CCCCNc1c(-c2ccc(OC)c(SC(C)CC)c2)nc2ccc(Cl)cn12 (centres undefined)	none
CN(Cc1c(F)cccc1Cl)C(=O)CNC(=O)c1sc2ccccc2c1Cl	none
CC(=O)N(C)C[C@H]1Oc2ncc(Br)cc2C(=O)N([C@H](C)CO)C[C@@H]1C	none
CC(=O)Nc1cc(-c2ccc(C(=O)N3CCOCC3)cc2)cn2c(-c3ccc(S(C)(=O)=O)cc3)cnc12	none
COc1ccc(N2Cc3ccc(OC)c(OC)c3C2=O)cc1	M4 antag 59.8
Cc1ccc(NC(=O)CN2C(=O)NC3(CCCc4ccccc43)C2=O)cc1S(=O)(=O)N1CCOCC1 (centres undefined)	M5 antag 100
OC(CCN1CCCCC1)(c1ccccc1)c1ccccc1	M4 antag 100.3, M5 antag 98.7
CC(=O)c1sc(Nc2ccc(Oc3ccccc3)cc2)nc1C	M4 antag 34
CC1(C)NC(=O)N(CC(O)COc2ccccc2C(=O)Nc2ccccc2)C1=O (centres undefined)	none
CN(C(=O)CN1C(=O)S/C(=C\c2ccccc2)C1=O)C1CCS(=O)(=O)C1 (centres undefined)	none
O=C1C=CC(=O)N1c1ccc2c(c1)Cc1cc(F)ccc1-2	M4 antag 37
O=C(COC(=O)c1ccc(Br)o1)Nc1ccc2c(c1)OCCO2	CHRM4 PAM 26
NS(=O)(=O)c1ccc(S(=O)(=O)NCCc2ccccc2)cc1	none
O=C1CC(c2ccc(F)cc2)Sc2ccccc2N1 (centres undefined)	none
COC(=O)CCCC1=CC2=CC(=O)C(C)(OC(=O)c3cccs3)C(=O)C2=CN1c1ccc(OC)cc1 (centres undefined)	M4 antag 26.8
Cc1ccc(S(=O)(=O)N[C@H](C(=O)OCC(=O)NC(=O)c2cccn2C)C(C)C)cc1	none

Assay outcomes deposited in PubChem by The Scripps Research Institute Molecular Screening Center.
